According to ChEMBL document CHEMBL4823296, “NMR-Guided Design of Potent and Selective EphA4 Agonistic Ligands” (J Med Chem, 2021):
In brackets after ≈: the same amount, converted by molar mass. Activity calls are given as the source filed them. No cut-off for these calls is given here. Non-standard residues stand in square brackets, D forms with d. Residues, ends and D or L forms follow the SMILES beside them. *: point of attachment. Cyclohexanoyl(1S,3S-3-NH2) = N[C@H]1CCC[C@H](C(=O)*)C1; Trp(5-OH) = N[C@@H](Cc1c[nH]c2ccc(O)cc12)C(=O)O; NH(4-morpholinophenyl) = c1cc(N2CCOCC2)ccc1N*; Bip = N[C@@H](Cc1ccc(-c2ccccc2)cc1)C(=O)O; hArg = N=C(N)NCCCC[C@H](N)C(=O)O

Tests used:
[1] = molecular target: Ephrin type-A receptor 4 (Mus musculus) (UniProt Q03137); assay: Agonist activity at EphA4 in B6-Cg-Tg(Hlxb9-GFP)1Tmj/J (Hb9-GFP) mouse primary spinal cord motor neuron cells assessed as protein phosphorylation at […] residues at 1 to 10 uM incubated for 30 mins by Western blotting analysis; conditions: filed as agonist, dose 1-10 µM
Procedure, shortened: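 Hb9-GFP mouse motor neurons from P0–2 spinal cords (papain/DNase I dissociation, OptiPrep purification), plated on poly-D-lysine/laminin in Neurobasal/B27, then 5% horse serum plus CNTF; at 2 DIV treated 30 min at 37°C, 5% CO2/10% O2, at 1 or 10 μM; 0.1% DMSO, pre-clustered Fc and ephrinA1-Fc (2 μg/mL) controls. Lysates immunoprecipitated with anti-EphA4, blotted for phosphotyrosine, reprobed for EphA4; pEphA4/total EphA4 band density ratio; SEM, each experiment repeated 3 times.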

[2] = molecular target: Ephrin type-A receptor 4 (Mus musculus) (UniProt Q03137); assay: Agonist activity at EphA4 in B6-Cg-Tg(Hlxb9-GFP)1Tmj/J (Hb9-GFP) mouse spinal cord motor neurons assessed as induction of growth cone collapse at 1 to 10 uM by rhodamine-coupled phalloidin dye based inverted fluorescent microscopic method; conditions: filed as agonist, dose 1-10 µM
Procedure, shortened: (§1)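 Primary Hb9-GFP mouse spinal cord motor neurons at 2 DIV treated as in receptor activation assay (30 min, 37°C), 1 or 10 μM, alone or with pre-clustered ephrinA1-Fc (2 μg/mL); 0.1% DMSO negative control. Fixed in 2% paraformaldehyde, F-actin stained with rhodamine-phalloidin, ChAT immunolabelled; 20× fluorescence imaging, percent collapsed growth cones, 100 images per group; SEM, n=4–6 coverslips.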

Ephrin type-A receptor 4 [3] = molecular target: T1, Ephrin type-A receptor 4 (Homo sapiens, UniProt P54764); assay: Binding affinity to N-terminal His tagged EphA4 LBD (unknown origin) (29 to 209 residues) expressed in Rosetta-Gami B(DE3) cells by isothermal titration calorimetry
[4] = Aqueous solubility of compound; type: physicochemical; conditions: buffer
[5] = molecular target: Ephrin type-A receptor 4 (Mus musculus) (UniProt Q03137); assay: Agonist activity at EphA4 in B6-Cg-Tg(Hlxb9-GFP)1Tmj/J (Hb9-GFP) mouse spinal cord motor neurons assessed as induction of growth cone collapse at 1 to 10 uM in presence of ephrin A1-Fc by rhodamine-coupled phalloidin dye based inverted fluorescent microscopic method; conditions: filed as agonist, dose 1-10 µM; procedure, shortened: as §1
Ephrin type-A receptor 4 [6] = molecular target: T1, Ephrin type-A receptor 4; assay: Displacement of EphrinA5 from N-terminal His tagged EphA4 LBD (unknown origin) (29 to 209 residues) expressed in Rosetta-Gami B(DE3) cells by 2D-[13C-1H] HSQC NMR spectroscopy; type: cell-based; conditions: filed as agonist
Neuron [7] = assay: Cytoprotective activity against patient derived induced astrocyte-mediated B6-Cg-Tg(Hlxb9-GFP)1Tmj/J (Hb9-GFP) mouse motor neuron death at 10 uM measured after 3 days by imaging method; type: functional, tissue-based; conditions: time 3.0 day
Procedure, shortened: (§2)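 Patient fibroblast-derived NPCs differentiated 5 days into induced astrocytes (DMEM, 10% FBS, 0.2% N2), seeded 10,000 per well; 24 h later GFP+ (HB9 promoter) motor neurons sorted from mouse embryoid bodies added at 10,000 per well together with compound. Imaged up to 3 days; neurons with neurites >50 μm counted alive, normalized to healthy-control survival; at least 2 independent experiments.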

Neuron [8] = assay: Cytoprotective activity against patient derived induced astrocyte-mediated B6-Cg-Tg(Hlxb9-GFP)1Tmj/J (Hb9-GFP) mouse motor neuron death at 100 uM measured after 3 days by imaging method; type: functional, tissue-based; conditions: time 3.0 day; procedure, shortened: as §2
Ephrin type-A receptor 2 = Ephrin type-A receptor 2 (Homo sapiens, UniProt P29317); assay: Binding affinity to N-terminal His tagged EphA2 LBD (27 to 200 residues) (unknown origin) expressed in Origami (DE3) cells by isothermal titration calorimetry
Ephrin type-A receptor 2, sequence (P29317 whole entry, the tested form may be a part): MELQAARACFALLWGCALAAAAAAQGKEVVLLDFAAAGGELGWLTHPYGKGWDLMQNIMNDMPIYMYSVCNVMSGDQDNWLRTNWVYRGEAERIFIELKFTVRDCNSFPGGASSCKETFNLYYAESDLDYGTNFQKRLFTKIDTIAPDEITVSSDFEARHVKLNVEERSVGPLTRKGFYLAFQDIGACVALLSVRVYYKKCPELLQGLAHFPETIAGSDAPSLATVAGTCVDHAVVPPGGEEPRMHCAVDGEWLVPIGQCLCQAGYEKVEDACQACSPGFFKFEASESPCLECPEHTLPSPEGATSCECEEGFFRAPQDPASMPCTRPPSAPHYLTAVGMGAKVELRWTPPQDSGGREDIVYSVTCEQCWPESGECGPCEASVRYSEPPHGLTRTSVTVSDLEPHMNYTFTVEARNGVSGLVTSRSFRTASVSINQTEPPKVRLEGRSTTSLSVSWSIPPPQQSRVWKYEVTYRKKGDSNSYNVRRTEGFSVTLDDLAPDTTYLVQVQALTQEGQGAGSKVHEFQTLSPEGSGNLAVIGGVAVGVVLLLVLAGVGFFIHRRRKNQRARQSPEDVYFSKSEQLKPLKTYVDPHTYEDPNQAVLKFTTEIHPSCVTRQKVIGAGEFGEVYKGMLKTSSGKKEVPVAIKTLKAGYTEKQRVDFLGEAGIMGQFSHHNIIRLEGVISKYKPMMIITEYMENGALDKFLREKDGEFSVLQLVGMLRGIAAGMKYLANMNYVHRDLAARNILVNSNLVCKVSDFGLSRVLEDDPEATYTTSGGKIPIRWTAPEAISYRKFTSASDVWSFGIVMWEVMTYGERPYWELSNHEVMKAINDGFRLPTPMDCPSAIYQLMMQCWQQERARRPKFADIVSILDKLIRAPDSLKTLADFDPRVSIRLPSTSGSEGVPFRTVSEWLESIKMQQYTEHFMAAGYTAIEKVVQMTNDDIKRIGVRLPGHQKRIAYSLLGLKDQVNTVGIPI

Ephrin type-A receptor 4 (Mus musculus), sequence (Q03137 whole entry, the tested form may be a part): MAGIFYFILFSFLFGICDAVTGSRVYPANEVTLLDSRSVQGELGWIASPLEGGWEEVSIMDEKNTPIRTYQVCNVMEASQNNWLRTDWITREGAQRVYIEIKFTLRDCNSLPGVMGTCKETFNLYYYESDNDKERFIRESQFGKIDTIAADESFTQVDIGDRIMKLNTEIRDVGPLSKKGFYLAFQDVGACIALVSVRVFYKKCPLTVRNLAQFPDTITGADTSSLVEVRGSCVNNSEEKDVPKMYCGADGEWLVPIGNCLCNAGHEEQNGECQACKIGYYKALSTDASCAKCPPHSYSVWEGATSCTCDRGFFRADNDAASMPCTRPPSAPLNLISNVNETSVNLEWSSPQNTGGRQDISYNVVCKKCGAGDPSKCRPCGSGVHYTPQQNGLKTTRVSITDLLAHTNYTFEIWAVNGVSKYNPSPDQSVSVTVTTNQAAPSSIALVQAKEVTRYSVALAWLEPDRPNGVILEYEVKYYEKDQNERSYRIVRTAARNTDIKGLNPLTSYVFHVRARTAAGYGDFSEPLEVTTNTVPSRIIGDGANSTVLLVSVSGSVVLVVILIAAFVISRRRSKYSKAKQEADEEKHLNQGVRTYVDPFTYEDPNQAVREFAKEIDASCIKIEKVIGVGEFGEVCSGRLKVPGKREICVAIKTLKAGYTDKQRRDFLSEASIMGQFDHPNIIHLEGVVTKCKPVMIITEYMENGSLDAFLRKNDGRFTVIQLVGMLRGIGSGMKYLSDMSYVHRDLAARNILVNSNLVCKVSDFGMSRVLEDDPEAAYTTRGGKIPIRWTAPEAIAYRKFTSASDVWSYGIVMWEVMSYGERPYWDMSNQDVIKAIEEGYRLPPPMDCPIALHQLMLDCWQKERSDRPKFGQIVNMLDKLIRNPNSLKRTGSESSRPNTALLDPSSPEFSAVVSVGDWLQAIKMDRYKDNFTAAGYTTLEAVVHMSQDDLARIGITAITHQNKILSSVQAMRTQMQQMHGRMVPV
T1 sequence (P54764 whole entry, the tested form may be a part): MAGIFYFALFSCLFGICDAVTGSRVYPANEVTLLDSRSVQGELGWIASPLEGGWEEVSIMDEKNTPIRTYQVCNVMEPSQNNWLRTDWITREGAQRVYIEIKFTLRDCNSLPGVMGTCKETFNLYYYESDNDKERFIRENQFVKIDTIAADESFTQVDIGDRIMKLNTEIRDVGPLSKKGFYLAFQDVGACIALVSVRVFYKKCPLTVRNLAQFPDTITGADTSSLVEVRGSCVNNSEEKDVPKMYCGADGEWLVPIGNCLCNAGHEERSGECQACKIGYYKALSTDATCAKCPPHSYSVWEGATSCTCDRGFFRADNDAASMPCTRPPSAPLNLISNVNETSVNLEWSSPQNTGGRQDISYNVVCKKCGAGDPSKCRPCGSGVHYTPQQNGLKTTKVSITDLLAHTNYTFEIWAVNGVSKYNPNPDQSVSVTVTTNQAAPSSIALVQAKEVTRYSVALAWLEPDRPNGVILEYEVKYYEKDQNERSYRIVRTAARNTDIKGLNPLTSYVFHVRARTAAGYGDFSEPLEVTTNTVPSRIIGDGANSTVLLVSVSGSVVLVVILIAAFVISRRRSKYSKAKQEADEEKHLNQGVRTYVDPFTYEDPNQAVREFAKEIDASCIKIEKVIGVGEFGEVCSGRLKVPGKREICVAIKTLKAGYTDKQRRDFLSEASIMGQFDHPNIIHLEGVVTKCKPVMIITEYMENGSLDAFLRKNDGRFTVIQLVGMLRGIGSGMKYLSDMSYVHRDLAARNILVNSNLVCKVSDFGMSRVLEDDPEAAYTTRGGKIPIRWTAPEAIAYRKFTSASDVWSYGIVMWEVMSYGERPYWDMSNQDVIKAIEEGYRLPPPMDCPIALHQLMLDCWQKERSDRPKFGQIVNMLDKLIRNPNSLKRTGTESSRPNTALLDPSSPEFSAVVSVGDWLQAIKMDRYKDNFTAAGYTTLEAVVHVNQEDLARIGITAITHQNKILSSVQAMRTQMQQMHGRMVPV

Row | solubility ([4]; read-out: solubility) | Kd (Ephrin type-A receptor 2) | SMILES | Activity [1] | Activity [2] | Kd (Ephrin type-A receptor 4 [3]) | solubility [4] | Activity [5] | Activity (Ephrin type-A receptor 4 [6]) | Activity (Neuron [7]) | Activity (Neuron [8])
1 | – | – | N=C(N)NCCCC[C@H](NC(=O)[C@H](Cc1ccc(-c2ccccc2)cc1)NC(=O)[C@H](Cc1c[nH]c2ccc(O)cc12)NC(=O)[C@H]1CCC[C@H](N)C1)C(=O)NCC(=O)Nc1ccc(N2CCOCC2)cc1 ({Cyclohexanoyl(1S,3S-3-NH2)}-[Trp(5-OH)][Bip][hArg]G-{NH(4-morpholinophenyl)}) | Active | Active | 113 nM | > 50000 µM | Active | Active | Active | –
2 | 100 µM (≈ 80.7 µg/mL) | Not Active | COc1ccc2[nH]cc(CCNC(=O)[C@H](Cc3ccncc3)NC(=O)[C@H](Cc3ccc(Cl)cc3)NC(=O)[C@H](Cc3c[nH]c4ccc(O)cc34)NC(=O)CCCN)c2c1 | – | – | – | – | – | – | – | Active
